Experimental data published in ChEMBL document CHEMBL1131615, “Synthesis and tyrosine kinase inhibitory activity of a series of 2-amino-8H-pyrido[2,3-d]pyrimidines: identification of potent, selective platelet-derived growth factor receptor tyrosine kinase inhibitors” (J Med Chem, 1998).

Key:
[1] = biological target: T1, Platelet-derived growth factor receptor (PDGFr) (Rattus norvegicus, UniProt P20786+Q05030); experiment: Inhibition of PDGF-stimulated Platelet-derived growth factor receptor autophosphorylation in rat aortic vascular smooth muscle cells (RAVSMCs) after 2 hr
[2] = biological target: Platelet-derived growth factor receptor (Mus musculus, UniProt P05622+P26618); experiment: Inhibition against of platelet-derived growth factor receptor (PDGFr)
[3] = biological target: Fibroblast growth factor receptor (Mus musculus, UniProt P21803+Q03142+P16092+Q61851); experiment: Inhibition of mouse fibroblast growth factor receptor tyrosine kinase (FGFr); format: protein assay
[4] = biological target: Proto-oncogene tyrosine-protein kinase Src (Mus musculus, UniProt P05480); experiment: Inhibition of mouse c-Src tyrosine kinase
Chain of Proto-oncogene tyrosine-protein kinase Src (P05480 2-535 limits assumed): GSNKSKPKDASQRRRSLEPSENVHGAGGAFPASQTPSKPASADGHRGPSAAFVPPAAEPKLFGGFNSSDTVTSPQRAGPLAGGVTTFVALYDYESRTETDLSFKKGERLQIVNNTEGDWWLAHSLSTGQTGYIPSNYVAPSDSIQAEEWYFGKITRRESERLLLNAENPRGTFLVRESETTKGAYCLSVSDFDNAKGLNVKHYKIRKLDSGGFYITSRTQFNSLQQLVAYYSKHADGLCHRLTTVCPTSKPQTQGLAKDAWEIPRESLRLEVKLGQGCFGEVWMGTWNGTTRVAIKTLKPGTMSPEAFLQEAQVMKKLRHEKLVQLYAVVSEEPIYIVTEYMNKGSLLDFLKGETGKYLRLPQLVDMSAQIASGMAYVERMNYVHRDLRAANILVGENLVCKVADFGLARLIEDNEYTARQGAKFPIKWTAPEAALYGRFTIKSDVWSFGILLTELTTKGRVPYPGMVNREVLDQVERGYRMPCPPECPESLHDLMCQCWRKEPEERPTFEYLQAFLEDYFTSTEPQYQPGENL

[5] = Compound was tested for maximum observed concentration in three male Wistar rats at a single 5 mg/kg oral gavage dose; format: ADME, organism-based; design: dose 5 mg/kg, route oral; details: rat, in vivo
How it was run: (§1)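 Single 5 mg/kg oral gavage dose given to three male Wistar rats, in 17% PEG 400/83% methylcellulose (0.5%). Heparinized plasma was taken by jugular vein cannula from 0 to 48 h; lower limit of quantitation was 10 ng/mL. Noncompartmental analysis: t1/2 = 0.693/λz (log-linear terminal regression); AUC by trapezoidal rule, extrapolated to infinity.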

C6 [6] = experiment: C6 glioma 3-day proliferation followed by soft agar growth without treatment; format: functional, cell-based; details: Rattus norvegicus, C6, 72 h
How it was run: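 C6 rat glioma cells exposed to a range of compound concentrations for 3 days in culture, then cloned in soft agar with drug removed. IC50 derived.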

[7] = biological target: T1, Platelet-derived growth factor receptor (PDGFr); experiment: Inhibition of PDGF-stimulated Platelet-derived growth factor receptor autophosphorylation in C6 rat glioma cells after 2 hr; format: cell-based
Rattus norvegicus [8] = experiment: Compound was tested for area under concentration -time curve from time 0 to time of last detectable concentration in three male Wistar rats at a single 5 mg/kg oral gavage dose; format: ADME, organism-based; design: dose 5 mg/kg, route oral; details: in vivo; how it was run: as §1
C6 [9] = experiment: C6 glioma 3-day proliferation followed by soft agar growth with continuous treatment; format: functional, cell-based; details: Rattus norvegicus, C6, 72 h
How it was run: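 C6 rat glioma cells exposed to a range of compound concentrations for 3 days in culture, then cloned in soft agar with drug kept present throughout colony growth. IC50 derived.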

C6 [10] = experiment: Inhibition of rat C6 glioma cell proliferation in sulforhodamine B assay; format: functional, cell-based
How it was run: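 C6 rat glioma cells cultured 4 days with a range of compound concentrations; growth read by sulforhodamine B staining, giving IC50.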

[11] = Compound was tested for apparent terminal phase elimination half life in three male Wistar rats at a single 5 mg/kg oral gavage dose; format: ADME, organism-based; design: dose 5 mg/kg, route oral; details: rat, in vivo; how it was run: as §1
[12] = Compound was tested for time to reach Cmax in three male Wistar rats at a single 5 mg/kg oral gavage dose.; format: ADME, organism-based; design: dose 5 mg/kg, route oral; details: rat, in vivo; how it was run: as §1
Rattus norvegicus [13] = experiment: Compound was tested for area under concentration -time curve from time 0 to time infinity in three male Wistar rats at a single 5 mg/kg oral gavage dose.; format: ADME, organism-based; design: dose 5 mg/kg, route oral; details: in vivo; how it was run: as §1
C6 [14] = experiment: Weight change after 40 mg/kg peroral dose, days 1-15 treatment of C6 glioma cell tumor; format: functional; details: route oral
How it was run: (§2)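 Nude mice (18-22 g), randomized, implanted sc in the right axilla on day 0 with tumor fragments maintained by serial passage in nude mice. Tumors were C6 rat glioma, NIH 3T3 transfected with human PDGF ββ, or DU-145 prostate. At least 6 mice per group, 12 controls. Oral dosing by average cage weight on the stated days.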

Rattus norvegicus [15] = experiment: Compound was tested for area under concentration -time curve from time 0 to time infinity in three male Wistar rats at a single 5 mg/kg oral gavage dose; format: ADME, organism-based; design: dose 5 mg/kg, route oral; details: in vivo; how it was run: as §1
Mus musculus [16] = experiment: Delay between treated (T) and control (C) PDGF-transfected cell tumors reaching 750 mg at 20 mg/kg peroral dose, days 1-15 administration; format: functional; details: route oral; how it was run: as §2
DU-145 [17] = experiment: Weight change after 48 mg/kg peroral dose, days 16-20,23-27,30-34 treatment of DU-145 cell tumor
DU-145 [18] = experiment: Delay between treated (T) and control (C) DU-145 cell tumors reaching 750 mg at 48 mg/kg peroral dose, days 16-20,23-27,30-34 administration; format: functional; details: route oral; how it was run: as §2
C6 [19] = experiment: Ratio of treated/control C6 glioma cell tumor mass at 40 mg/kg peroral dose, days 1-15 administration; format: functional; details: route oral
How it was run: (§3)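 Nude mouse sc axillary tumor-fragment xenografts implanted on day 0 (6-8 treated, 12 controls), with oral dosing on the stated schedule. T/C = median treated tumor mass / median control tumor mass × 100%, on the last therapy day.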

DU-145 [20] = experiment: Ratio of treated/control DU-145 cell tumor mass at 48 mg/kg peroral dose, days 16-20, 23-27, 30-34 administration; format: functional; details: route oral; how it was run: as §3
DU-145 [21] = experiment: Net reduction in DU-145 cell tumor burden after 48 mg/kg peroral dose, days 16-20,23-27,30-34 administration; format: functional; details: route oral
How it was run: (§4)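 Tumor lines (C6 rat glioma; NIH 3T3 fibroblasts transfected with human PDGF-ββ; DU-145 prostatic adenocarcinoma) were kept by serial passage in nude mice. Randomized nude mice weighing 18-22 g received sc tumor fragments in the right axilla on day 0, with at least 6 per treated group and 12 controls. Oral dosing was based on average cage weight. Net cell kill is given as log10.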

Mus musculus [22] = experiment: Net reduction in PDGF-transfected cell tumor burden after 20 mg/kg peroral dose, days 1-15 administration; format: functional; details: route oral; how it was run: as §4
C6 [23] = experiment: Delay between treated (T) and control (C) C6 glioma cell tumors reaching 750 mg at 40 mg/kg peroral dose, days 1-15 administration; format: functional; details: route oral; how it was run: as §2
Mus musculus [24] = experiment: Ratio of treated/control PDGF-transfected cell tumor mass at 20 mg/kg peroral dose, days 1-15 administration; format: functional; details: route oral; how it was run: as §3
Mus musculus [25] = experiment: Weight change after 20 mg/kg peroral dose, days 1-15 treatment of PDGF-transfected cell tumor; format: functional, organism-based; design: dose 20 mg/kg; how it was run: as §2
C6 [26] = experiment: Net reduction in C6 glioma cell tumor burden after 40 mg/kg peroral dose, days 1-15 administration; format: functional; details: route oral; how it was run: as §4

## CCN(CC)CCOc1ccc(Nc2ncc3cc(-c4ccsc4)c(=O)n(C)c3n2)cc1
[1]
  IC50: 0.054 µM
[2]
  IC50: 0.054 µM
[3]
  IC50: 2.9 µM
[4]
  IC50: 0.21 µM

## CCn1c(=O)c(-c2ccccc2)cc2cnc(Nc3ccncc3)nc21
[5]
  Cmax: 730 ng/mL
C6 [6]
  IC50: 13.2 µM
[7]
  IC50: 0.058 µM
Rattus norvegicus [8]
  AUC: 4760 ng·h/mL
[2]
  IC50: 0.074 µM
[3]
  IC50: 1.1 µM
C6 [9]
  IC50: 4.9 µM
C6 [10]
  IC50: 7.2 µM
[4]
  IC50: 0.41 µM
[11]
  half-life: 3.72 h
[12]
  Tmax: 1.5 h
Rattus norvegicus [13]
  AUC: 5240 ng·h/mL

## CCN(CC)CCOc1ccc(Nc2ncc3cc(-c4c(Cl)cccc4Cl)c(=O)n(CC)c3n2)cc1
[2]
  IC50: 0.15 µM
[3]
  IC50: 0.03 µM
[4]
  IC50: 0.017 µM

## Nc1ncc2cc(-c3c(Cl)cccc3Cl)c(=O)n(CCCOCc3ccccc3)c2n1
[2]
  IC50: 6.8 µM
[3]
  IC50: 3.2 µM
[4]
  IC50: 1.4 µM

## Cn1c(=O)c(-c2c(Cl)cccc2Cl)cc2cnc(N)nc21
[2]
  IC50: 3.8 µM
[3]
  IC50: 1.3 µM
[4]
  IC50: 0.26 µM

## CCCn1c(=O)c(-c2c(Cl)cccc2Cl)cc2cnc(N)nc21
[2]
  IC50: 1.2 µM
[3]
  IC50: 0.51 µM
[4]
  IC50: 0.63 µM

## Cn1c(=O)c(-c2ccsc2)cc2cnc(N)nc21
[2]
  IC50: 24.4 µM
[3]
  IC50: > 50 µM
[4]
  IC50: > 50 µM

## CC(C)Cn1c(=O)c(-c2c(Cl)cccc2Cl)cc2cnc(N)nc21
[2]
  IC50: 1.6 µM
[3]
  IC50: 0.5 µM
[4]
  IC50: 0.89 µM

## Cn1c(=O)c(-c2ccsc2)cc2cnc(Nc3ccccc3)nc21
[2]
  IC50: 0.8 µM
[3]
  IC50: > 50 µM
[4]
  IC50: 8.1 µM

## Nc1ncc2cc(-c3c(Cl)cccc3Cl)c(=O)n(Cc3ccncc3)c2n1
[2]
  IC50: 1.2 µM
[4]
  IC50: 0.63 µM

## Cn1c(=O)c(-c2ccc(-c3ccccc3)cc2)cc2cnc(Nc3ccccc3)nc21
[2]
  IC50: > 50 µM
[3]
  IC50: > 50 µM
[4]
  IC50: > 50 µM

## Cn1c(=O)c(-c2ccccc2)cc2cnc(Nc3ccccc3)nc21
[2]
  IC50: 0.29 µM
[3]
  IC50: 5 µM
[4]
  IC50: 2.4 µM

## CCn1c(=O)c(-c2ccccc2)cc2cnc(Nc3ccccc3)nc21
[1]
  IC50: 0.0046 µM
[7]
  IC50: > 0.025 µM
[2]
  IC50: 0.18 µM
[3]
  IC50: 1.5 µM
[4]
  IC50: 1.8 µM

## CCn1c(=O)c(-c2ccsc2)cc2cnc(Nc3ccccc3)nc21
[7]
  IC50: > 0.025 µM
[2]
  IC50: 0.41 µM
[3]
  IC50: > 50 µM
[4]
  IC50: 41 µM

## Nc1ncc2cc(-c3c(Cl)cccc3Cl)c(=O)n(CCCO)c2n1
[2]
  IC50: 1.1 µM
[3]
  IC50: 0.37 µM
[4]
  IC50: 0.18 µM

## Nc1ncc2cc(-c3c(Cl)cccc3Cl)c(=O)n(Cc3ccccc3)c2n1
[2]
  IC50: 4.2 µM
[3]
  IC50: 1.4 µM
[4]
  IC50: 0.16 µM

## CN(C)CCCn1c(=O)c(-c2c(Cl)cccc2Cl)cc2cnc(N)nc21
[2]
  IC50: 1.8 µM
[3]
  IC50: 0.88 µM
[4]
  IC50: 0.05 µM

## Cn1c(=O)c(-c2ccsc2)cc2cnc(Nc3ccncc3)nc21
[2]
  IC50: 0.48 µM
[3]
  IC50: 22.6 µM
[4]
  IC50: 1.7 µM

## COC(=O)Cn1c(=O)c(-c2c(Cl)cccc2Cl)cc2cnc(N)nc21
[2]
  IC50: 5 µM
[3]
  IC50: 1.7 µM
[4]
  IC50: 0.34 µM

## Cn1c(=O)c(-c2cccs2)cc2cnc(Nc3ccccc3)nc21
[2]
  IC50: 0.95 µM
[3]
  IC50: > 50 µM
[4]
  IC50: > 50 µM

## CC(C)(C)OC(=O)Cn1c(=O)c(-c2c(Cl)cccc2Cl)cc2cnc(N)nc21
[2]
  IC50: 7.2 µM
[3]
  IC50: 1.7 µM
[4]
  IC50: 0.56 µM

## CCN(CC)CCOc1ccc(Nc2ncc3cc(-c4ccccc4)c(=O)n(CC)c3n2)cc1
C6 [14]
  Weight change: -0.7 g
[5]
  Cmax: 78.3 ng/mL
Rattus norvegicus [15]
  AUC: 828 ng·h/mL
C6 [6]
  IC50: 0.15 µM
[7]
  IC50: 0.003 µM
Mus musculus [16]
  T-C: 6.9 days
Rattus norvegicus [8]
  AUC: 525 ng·h/mL
[2]
  IC50: 0.031 µM
DU-145 [17]
  Weight change: Weight gain
DU-145 [18]
  T-C: 11.4 days
[3]
  IC50: 0.088 µM
C6 [19]
  T/C: 0%
DU-145 [20]
  T/C: 40%
DU-145 [21]
  Net log cell kill: -0.4
C6 [9]
  IC50: 0.12 µM
Mus musculus [22]
  Net log cell kill: -1.2
C6 [23]
  T-C: 9.6 days
Mus musculus [24]
  T/C: 1%
C6 [10]
  IC50: 1.2 µM
[4]
  IC50: 0.031 µM
Mus musculus [25]
  Weight change: Weight gain
[11]
  half-life: 6.65 h
[12]
  Tmax: 2.67 h
C6 [26]
  Net log cell kill: -0.3

## Nc1ncc2cc(-c3c(Cl)cccc3Cl)c(=O)n(CC(=O)O)c2n1
[2]
  IC50: > 50 µM
[3]
  IC50: 7.9 µM
[4]
  IC50: > 50 µM

## CNc1ncc2cc(-c3ccsc3)c(=O)n(C)c2n1
[2]
  IC50: > 50 µM
[3]
  IC50: > 50 µM
[4]
  IC50: > 50 µM

## CCCCn1c(=O)c(-c2c(Cl)cccc2Cl)cc2cnc(N)nc21
[2]
  IC50: 1.2 µM
[3]
  IC50: 0.58 µM
[4]
  IC50: 0.33 µM

## Cn1c(=O)c(-c2ccccc2)cc2cnc(Nc3ccncc3)nc21
[2]
  IC50: 0.32 µM
[3]
  IC50: 4.7 µM
[4]
  IC50: 0.47 µM

## CCN(CC)CCOc1ccc(Nc2ncc3cc(-c4ccccc4)c(=O)n(C)c3n2)cc1
[2]
  IC50: 0.042 µM
[3]
  IC50: 0.35 µM
[4]
  IC50: 0.14 µM

## CCn1c(=O)c(-c2c(Cl)cccc2Cl)cc2cnc(N)nc21
[2]
  IC50: 0.98 µM
[4]
  IC50: 0.16 µM
